Source: ChEMBL document CHEMBL5724801, “EUbOPEN Chemogenomics Library - Multiplex” (2024)
Where “and” joins values, the source holds several entries; their conditions need not be identical. Equal values may be shown once.

System: Fibroblast
Test: Multiplex assay against human fibroblast
Assay type: toxicity, cell-based
Outline: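 At seeding, live cells were stained with Hoechst33342, BioTracker Green Microtubule Cytoskeleton Dye, MitoTracker Red and Annexin V Alexa Fluor 680. After compound addition they were imaged on a CQ1 microscope at 37°C and 5% CO2, and CellPathfinder machine-learning gating sorted them into Hoechst high-intensity objects or normal cells, with normal cells further split into healthy, pyknosed or fragmented nuclei and pyknosed cells into mitotic or apoptotic. Tubulin, mitochondrial-mass and membrane-permeability phenotypes are given as per cents of cells with healthy nuclei.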

[1] = 12 h, 1 µM, compound concentration 1 uM
[2] = 12 h, 10 µM, compound concentration 10 uM
[3] = 24 h, 1 µM, compound concentration 1 uM
[4] = 24 h, 10 µM, compound concentration 10 uM
[5] = 48 h, 1 µM, compound concentration 1 uM
[6] = 48 h, 10 µM, compound concentration 10 uM

Structure (SMILES): O=C(Nc1cc(C(F)(F)F)cc(C(F)(F)F)c1)c1cc(Cl)ccc1O [IMD-0354]
- Population Apoptotic (%) [1]: 6.12% and 12.9%
- Population Fragmented Nuclei (%) [1]: 11.69% and 4.09%
- Population Healthy Nuclei (%) [1]: 56.49% and 77.78%
- Population Hoechst High Intensity Objects (%) [1]: 0%
- Population Membrane Permeable-Phenotype (%) [1]: 4.6% and 8.27%
- Population Mitochondria Different-Phenotype (%) [1]: 6.9% and 2.26%
- Population Mitotic Cells (%) [1]: 93.88% and 87.1%
- Population Normal (%) [1]: 100%
- Population Pyknosed Nuclei (%) [1]: 31.82% and 18.13%
- Population Tubulin-Different-Phenotype (%) [1]: 8.05% and 22.56%
- Total Cell Count [1]: 154 and 171
- Population Apoptotic (%) [2]: 0% and 6.33%
- Population Fragmented Nuclei (%) [2]: 23.45% and 22.08%
- Population Healthy Nuclei (%) [2]: 49.56% and 45%
- Population Hoechst High Intensity Objects (%) [2]: 0%
- Population Membrane Permeable-Phenotype (%) [2]: 3.57% and 2.78%
- Population Mitochondria Different-Phenotype (%) [2]: 0% and 6.48%
- Population Mitotic Cells (%) [2]: 100% and 93.67%
- Population Normal (%) [2]: 100%
- Population Pyknosed Nuclei (%) [2]: 26.99% and 32.92%
- Total Cell Count [2]: 226 and 240
- Population Apoptotic (%) [3]: 9.09% and 16.33%
- Population Fragmented Nuclei (%) [3]: 10.5% and 2.76%
- Population Healthy Nuclei (%) [3]: 59.12% and 70.17%
- Population Hoechst High Intensity Objects (%) [3]: 0%
- Population Membrane Permeable-Phenotype (%) [3]: 8.41% and 8.66%
- Population Mitochondria Different-Phenotype (%) [3]: 2.8% and 0.79%
- Population Mitotic Cells (%) [3]: 90.91% and 83.67%
- Population Normal (%) [3]: 100%
- Population Pyknosed Nuclei (%) [3]: 30.39% and 27.07%
- Population Tubulin-Different-Phenotype (%) [3]: 14.02% and 25.2%
- Total Cell Count [3]: 181
- Population Apoptotic (%) [4]: 7.58% and 18.81%
- Population Fragmented Nuclei (%) [4]: 25.35% and 26.19%
- Population Healthy Nuclei (%) [4]: 44.24% and 33.73%
- Population Hoechst High Intensity Objects (%) [4]: 0%
- Population Mitochondria Different-Phenotype (%) [4]: 0% and 1.18%
- Population Mitotic Cells (%) [4]: 92.42% and 81.19%
- Population Normal (%) [4]: 100%
- Population Pyknosed Nuclei (%) [4]: 30.41% and 40.08%
- Total Cell Count [4]: 217 and 252
- Population Apoptotic (%) [5]: 7.14% and 17.65%
- Population Fragmented Nuclei (%) [5]: 19.1% and 8.99%
- Population Healthy Nuclei (%) [5]: 49.44% and 71.91%
- Population Hoechst High Intensity Objects (%) [5]: 0%
- Population Membrane Permeable-Phenotype (%) [5]: 5.68% and 16.41%
- Population Mitochondria Different-Phenotype (%) [5]: 9.09% and 0%
- Population Mitotic Cells (%) [5]: 92.86% and 82.35%
- Population Normal (%) [5]: 100%
- Population Pyknosed Nuclei (%) [5]: 31.46% and 19.1%
- Population Tubulin-Different-Phenotype (%) [5]: 18.18% and 32.03%
- Total Cell Count [5]: 178
- Population Apoptotic (%) [6]: 32.47% and 70.37%
- Population Fragmented Nuclei (%) [6]: 33.5%
- Population Healthy Nuclei (%) [6]: 28% and 39.5%
- Population Hoechst High Intensity Objects (%) [6]: 0%
- Population Membrane Permeable-Phenotype (%) [6]: 17.86% and 22.78%
- Population Mitochondria Different-Phenotype (%) [6]: 1.79% and 2.53%
- Population Mitotic Cells (%) [6]: 67.53% and 29.63%
- Population Normal (%) [6]: 100%
- Population Pyknosed Nuclei (%) [6]: 38.5% and 27%
- Population Tubulin-Different-Phenotype (%) [6]: 26.79% and 75.95%
- Total Cell Count [6]: 200

Structure (SMILES): Cc1cc(-c2ccc3c(c2)CC[C@H]3N2CC3(CCN(C(=O)Cc4cn5cc(C)sc5n4)CC3)C2)ncn1 [PF-5190457]
- Population Apoptotic (%) [1]: 29% and 30%
- Population Fragmented Nuclei (%) [1]: 16% and 18%
- Population Healthy Nuclei (%) [1]: 71% and 46%
- Population Hoechst High Intensity Objects (%) [1]: 4%
- Population Membrane Permeable-Phenotype (%) [1]: 1% and 9%
- Population Mitochondria Different-Phenotype (%) [1]: 5% and 0%
- Population Mitotic Cells (%) [1]: 70%
- Population Normal (%) [1]: 96% and 95%
- Population Tubulin-Different-Phenotype (%) [1]: 24% and 48%
- Total Cell Count [1]: 150 and 121
- Population Apoptotic (%) [2]: 36% and 45%
- Population Fragmented Nuclei (%) [2]: 17% and 20%
- Population Healthy Nuclei (%) [2]: 63% and 55%
- Population Hoechst High Intensity Objects (%) [2]: 4% and 1%
- Population Membrane Permeable-Phenotype (%) [2]: 1% and 6%
- Population Mitochondria Different-Phenotype (%) [2]: 5% and 4%
- Population Mitotic Cells (%) [2]: 63% and 54%
- Population Normal (%) [2]: 95% and 98%
- Population Pyknosed Nuclei (%) [2]: 18% and 24%
- Population Tubulin-Different-Phenotype (%) [2]: 38% and 56%
- Total Cell Count [2]: 186 and 138
- Population Fragmented Nuclei (%) [3]: 19% and 23%
- Population Healthy Nuclei (%) [3]: 72% and 43%
- Population Hoechst High Intensity Objects (%) [3]: 2% and 3%
- Population Membrane Permeable-Phenotype (%) [3]: 1% and 5%
- Population Mitochondria Different-Phenotype (%) [3]: 4% and 5%
- Population Mitotic Cells (%) [3]: 45% and 84%
- Population Normal (%) [3]: 97% and 96%
- Population Tubulin-Different-Phenotype (%) [3]: 26% and 54%
- Total Cell Count [3]: 141 and 126
- Population Apoptotic (%) [4]: 44% and 53%
- Population Fragmented Nuclei (%) [4]: 19% and 25%
- Population Healthy Nuclei (%) [4]: 64% and 49%
- Population Hoechst High Intensity Objects (%) [4]: 3% and 5%
- Population Membrane Permeable-Phenotype (%) [4]: 0% and 1%
- Population Mitochondria Different-Phenotype (%) [4]: 6% and 7%
- Population Mitotic Cells (%) [4]: 55% and 46%
- Population Normal (%) [4]: 96% and 94%
- Population Pyknosed Nuclei (%) [4]: 16% and 25%
- Population Tubulin-Different-Phenotype (%) [4]: 37% and 60%
- Total Cell Count [4]: 180 and 134
- Population Apoptotic (%) [5]: 78% and 34%
- Population Fragmented Nuclei (%) [5]: 30% and 32%
- Population Healthy Nuclei (%) [5]: 59% and 47%
- Population Hoechst High Intensity Objects (%) [5]: 6% and 2%
- Population Mitochondria Different-Phenotype (%) [5]: 2% and 6%
- Population Normal (%) [5]: 93% and 97%
- Population Pyknosed Nuclei (%) [5]: 9% and 20%
- Population Tubulin-Different-Phenotype (%) [5]: 23% and 68%
- Total Cell Count [5]: 157 and 132
- Population Apoptotic (%) [6]: 63% and 62%
- Population Fragmented Nuclei (%) [6]: 22% and 30%
- Population Healthy Nuclei (%) [6]: 66% and 51%
- Population Hoechst High Intensity Objects (%) [6]: 6% and 1%
- Population Membrane Permeable-Phenotype (%) [6]: 0% and 5%
- Population Mitochondria Different-Phenotype (%) [6]: 12% and 14%
- Population Mitotic Cells (%) [6]: 36% and 37%
- Population Normal (%) [6]: 93% and 98%
- Population Pyknosed Nuclei (%) [6]: 10% and 18%
- Population Tubulin-Different-Phenotype (%) [6]: 37% and 64%
- Total Cell Count [6]: 192 and 135

Structure (SMILES): CN(C)CCOc1ccc(/C(=C(/CCCO)c2ccccc2)c2ccc(O)cc2)cc1
- Population Apoptotic (%) [1]: 9.46% and 11.76%
- Population Fragmented Nuclei (%) [1]: 12.72% and 6.58%
- Population Healthy Nuclei (%) [1]: 54.82% and 78.51%
- Population Hoechst High Intensity Objects (%) [1]: 0%
- Population Membrane Permeable-Phenotype (%) [1]: 2.4% and 1.12%
- Population Mitochondria Different-Phenotype (%) [1]: 12.8% and 16.2%
- Population Mitotic Cells (%) [1]: 90.54% and 88.24%
- Population Normal (%) [1]: 100%
- Population Pyknosed Nuclei (%) [1]: 32.46% and 14.91%
- Population Tubulin-Different-Phenotype (%) [1]: 20.8% and 30.73%
- Total Cell Count [1]: 228
- Population Apoptotic (%) [2]: 12.82% and 32.5%
- Population Fragmented Nuclei (%) [2]: 12.81% and 6.25%
- Population Healthy Nuclei (%) [2]: 54.96% and 65.97%
- Population Hoechst High Intensity Objects (%) [2]: 0%
- Population Membrane Permeable-Phenotype (%) [2]: 12.03% and 4.21%
- Population Mitochondria Different-Phenotype (%) [2]: 33.83% and 24.74%
- Population Mitotic Cells (%) [2]: 87.18% and 67.5%
- Population Normal (%) [2]: 100%
- Population Pyknosed Nuclei (%) [2]: 32.23% and 27.78%
- Population Tubulin-Different-Phenotype (%) [2]: 69.92% and 80%
- Total Cell Count [2]: 242 and 288
- Population Fragmented Nuclei (%) [3]: 7.69% and 4.15%
- Population Healthy Nuclei (%) [3]: 73.68% and 82.16%
- Population Hoechst High Intensity Objects (%) [3]: 0%
- Population Membrane Permeable-Phenotype (%) [3]: 2.2% and 3.03%
- Population Mitochondria Different-Phenotype (%) [3]: 9.34% and 7.58%
- Population Mitotic Cells (%) [3]: 93.48% and 78.79%
- Population Normal (%) [3]: 100%
- Population Pyknosed Nuclei (%) [3]: 18.62% and 13.69%
- Population Tubulin-Different-Phenotype (%) [3]: 22.53% and 32.32%
- Total Cell Count [3]: 247 and 241
- Population Apoptotic (%) [4]: 20.78% and 46.67%
- Population Fragmented Nuclei (%) [4]: 6.59% and 4.58%
- Population Healthy Nuclei (%) [4]: 63.57% and 79.58%
- Population Hoechst High Intensity Objects (%) [4]: 0%
- Population Membrane Permeable-Phenotype (%) [4]: 6.1% and 8.41%
- Population Mitochondria Different-Phenotype (%) [4]: 37.8% and 22.57%
- Population Mitotic Cells (%) [4]: 79.22% and 53.33%
- Population Normal (%) [4]: 100%
- Population Pyknosed Nuclei (%) [4]: 29.84% and 15.85%
- Population Tubulin-Different-Phenotype (%) [4]: 85.37% and 84.07%
- Total Cell Count [4]: 258 and 284
- Population Apoptotic (%) [5]: 53.33% and 35.71%
- Population Fragmented Nuclei (%) [5]: 8.78% and 7.97%
- Population Healthy Nuclei (%) [5]: 85.5% and 86.45%
- Population Hoechst High Intensity Objects (%) [5]: 0%
- Population Membrane Permeable-Phenotype (%) [5]: 0% and 4.61%
- Population Mitotic Cells (%) [5]: 46.67% and 64.29%
- Population Normal (%) [5]: 100%
- Population Pyknosed Nuclei (%) [5]: 5.73% and 5.58%
- Total Cell Count [5]: 262 and 251
- Population Apoptotic (%) [6]: 35.29% and 73.91%
- Population Fragmented Nuclei (%) [6]: 11.83% and 8.67%
- Population Healthy Nuclei (%) [6]: 83.6% and 83.67%
- Population Hoechst High Intensity Objects (%) [6]: 0%
- Population Membrane Permeable-Phenotype (%) [6]: 2.89% and 5.58%
- Population Mitochondria Different-Phenotype (%) [6]: 6.75% and 12.75%
- Population Mitotic Cells (%) [6]: 64.71% and 26.09%
- Population Normal (%) [6]: 100%
- Population Pyknosed Nuclei (%) [6]: 4.57% and 7.67%
- Population Tubulin-Different-Phenotype (%) [6]: 53.05% and 80.48%
- Total Cell Count [6]: 372 and 300
